Data set [1] in a line: Displacement of [3H]DALKD from bradykinin receptor in rat brain membranes at pH 6.8 after 2 hrs by liquid scintillation counting method. The format is cell membranes, Membrane.
A short description of data set [2]: Half life in rat plasma by RP-HPLC method. The format is ADME, cell-free. The method in brief:
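Peptide incubated in rat plasma at 37 °C and sampled at 1, 2, 4 and 8 h. Quenched samples were analysed by RP-HPLC. Half-life was calculated as t1/2 = 0.693/b, where b is the slope of the linear fit.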

The nature of data set [3]: Displacement of [3H]BK from bradykinin receptor in rat brain membranes at pH 6.8 after 2 hrs by liquid scintillation counting method. The format is cell membranes, Membrane. The method in brief: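 Competitive binding of [3H]BK to rat brain membranes at pH 6.8. Non-specific binding was defined with 10 μM kallidin. IC50 values were obtained by nonlinear least-squares regression of data from at least two independent experiments run in duplicate, and were also reported as logarithmic values.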

Here are results for four compounds from ChEMBL document CHEMBL3864141, “Cyclic non-opioid dynorphin A analogues for the bradykinin receptors” (Bioorg Med Chem Lett, 2016).

Each structure is given as a SMILES string. Positions of bridges follow the written chain, without caps; N, C: chain ends. Non-standard residues stand in square brackets, D forms with d. Residues, ends and D or L forms follow the SMILES beside them. Nle = CCCC[C@H](N)C(=O)O

As to `CCCC[C@H](NC(=O)[C@H](CCCCN)NC(=O)[C@@H]1CCCN1C(=O)[C@H](CCCCN)NC(=O)[C@@H](N)CCCC)C(=O)N[C@@H](CCCCN)C(=O)O` (H-[Nle]KPK[Nle]K-OH), in data set [1], the IC50 stood at 78 nM and the pIC50 stood at 7.11.

In the case of `CC[C@H](C)[C@@H]1NC(=O)[C@H](CCCNC(=N)N)NC(=O)[C@H](CC(C)C)NC(=O)[C@H](Cc2ccccc2)NC(=O)CC[C@@H](C(=O)N[C@@H](CCCCN)C(=O)O)NC(=O)[C@H](CCCNC(=N)N)NC1=O` (FLRIREK-OH; lactam N-6), the half-life in data set [2] was 5.5 h. In data set [3], this compound returned an IC50 of 191 nM and a pIC50 of 6.72.

In data set [3], `CC[C@H](C)[C@@H]1NC(=O)[C@H](CCCNC(=N)N)NC(=O)[C@H](CC(C)C)NC(=O)[C@H](CCCCN)NC(=O)CC[C@@H](C(=O)N[C@@H](CCCCN)C(=O)O)NC(=O)[C@H](CCCNC(=N)N)NC1=O` (KLRIREK-OH; lactam N-6) came in with an IC50 of 302 nM and a pIC50 of 6.52.

In data set [3], `CC[C@H](C)[C@@H]1NC(=O)[C@H](CCCNC(=N)N)NC(=O)[C@H](CC(C)C)NC(=O)CC[C@@H](C(=O)N[C@@H](CCCCN)C(=O)O)NC(=O)[C@H](CCCNC(=N)N)NC1=O` (LRIREK-OH; lactam N-5) registered an IC50 of 1510 nM and a pIC50 of 5.82.
